Efflux pump mplx – inhibitors of Candida efflux pumps in yeast, primary screen, S. cerevisiae, Nile Red, multiplex; inhibition, % at 10 µM; hit rate 0.44% among 330,000; AID 485275, 2010; S. cerevisiae Candida pump triplex;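 active means plate passing quality check with inhibition over a set limit, or well fluorescence over plate mean plus 4 SD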;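 further: Nile Red retained in pooled yeast measured as flow cytometry median fluorescence; 0% = buffer negative control and 100% = Enniatin B positive control; higher means more Nile Red kept so more efflux inhibition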
T cruzi repl – inhibitors of intracellular T. cruzi growth, primary screen, luminescence, NIH3T3 host cells; T. cruzi beta-gal in NIH3T3, 90 h; inhibition, % (concentration not given with the values); hit rate 1.4% among 300,000;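 active means mean inhibition across valid replicates above about 55%, limit read from the data; inconclusive means mean below that limit but half or more replicates reach it; inactive means mean below it, under half of replicates reach it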;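 further: signal also drops with host cell toxicity which is not excluded here; 0% = plate median of DMSO wells and 100% = zero luminescence signal; higher percent means less beta-gal luminescence so fewer parasites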
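Material: NIH/3T3 host cells with β-galactosidase reporter T. cruzi; Input: 5,000 host fibroblasts per well; Medium: DMEM, 2% fetal bovine serum; Compound: 50 nL DMSO compound solution per well; Schedule: 3 h host attachment, then at least 90 h co-culture; Detection: luminescent β-galactosidase signal after 60 min lysis.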
PolyA inh – polyadenylation inhibitors in yeast reporter cells, primary screen, luminescence, S. cerevisiae. S. cerevisiae SKY197-pL101 polyadenylation reporter, beta-gal luminescence; efflux-impaired pdr1/pdr3 knockout yeast; score 100 = 6 SD above DMSO. activity score, % at 12 µM. hit rate 0.02% among 300,000;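 active means lowest replicate activity score at least 50, where 100 means six control SD above control mean; inconclusive means lowest score under 50 but half or more replicates reach 50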;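 further: yeast exposed to compound for 9 h at 30 °C; higher score means more reporter readthrough which indicates perturbed polyadenylation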
HDAC3 inh – HDAC3 deacetylase inhibitors, primary screen, biochemical, fluorescence, cell-free homogeneous. Histone deacetylase 3 (Homo sapiens), O15379. recombinant HDAC3, fluorogenic peptide/trypsin coupled. inhibition, % at 8.3 µM. hit rate 0.15% among 320,000. AID 2718, 2010; in the data active means inhibition above about 26%, passing the limit was not always enough; inconclusive means no clear call, values can overlap the other calls
Target sequence (O15379 whole entry, looked up): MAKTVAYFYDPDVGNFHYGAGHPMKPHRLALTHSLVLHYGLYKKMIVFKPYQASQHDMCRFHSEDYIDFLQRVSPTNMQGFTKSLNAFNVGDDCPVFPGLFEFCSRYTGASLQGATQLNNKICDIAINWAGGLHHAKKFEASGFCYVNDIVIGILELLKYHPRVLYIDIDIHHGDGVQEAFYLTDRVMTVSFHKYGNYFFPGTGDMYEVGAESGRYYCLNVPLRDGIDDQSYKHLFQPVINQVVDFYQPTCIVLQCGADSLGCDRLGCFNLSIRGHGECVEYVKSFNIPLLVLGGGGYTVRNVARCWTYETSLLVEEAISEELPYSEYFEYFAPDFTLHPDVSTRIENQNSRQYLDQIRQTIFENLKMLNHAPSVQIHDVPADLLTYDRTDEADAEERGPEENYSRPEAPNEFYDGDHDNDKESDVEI
AI-2 QS mod – Vibrio harveyi AI-2 quorum sensing modulators, primary screen, JMH597 strain, luminescence/OD600 ratio | Vibrio harveyi JMH597 AI-2 luminescence/OD600 ratio, 9 h; stronger effect = lower value; strain lacks LuxN and CqsS sensors; 0 = neutral-control median | activity change, % at 7.5 µM | hit rate 0.4% among 300,000 | AID 2094, 2009; in the data active means activity change below about -75%, passing the limit was not always enough; inconclusive means no clear call, values can overlap the other calls;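 further: luminescence divided by OD600 gain over 9 h not by final OD600 alone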
Yeast cmpd fluor – counter-screen for efflux pump inhibitors: compound fluorescence; shares compounds with Efflux pump mplx; hit rate 4% among 1,700; S. cerevisiae AD/pABC3, flow cytometry; fluorescence ratio to DMSO, % at 10 µM;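 active means fluorescence ratio to DMSO above its plate's cutoff, the plate mean ratio plus 5 SD, cut at about 210% in these data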;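 further: unstained yeast with no Nile Red so the signal is compound autofluorescence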
Mdr1 pump inh – inhibitors of Candida albicans Mdr1 efflux, confirmation, flow cytometry, singleplex, Cherry Pick1 set; shares compounds with Efflux pump mplx; S. cerevisiae AD/CaMDR1, Nile Red efflux; inhibition, % at 10 µM; hit rate 1% among 1,700; in the data active means inhibition above about 26%;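 further: 0% = DMSO vehicle and 100% = reference inhibitor; higher means more Nile Red retained so more efflux inhibition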
CaCdr2 efflux inh – inhibitors of Candida albicans Cdr2 efflux pump, confirmation, S. cerevisiae AD/CaCDR2, flow cytometry, cherry pick 1, singleplex. shares compounds with Efflux pump mplx. Nile Red retention. Nile Red retention ratio vs DMSO, % at 10 µM. hit rate 4% among 1,700; in the data active means Nile Red retention ratio vs DMSO above about 190%;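 further: higher ratio means more blocking of Cdr2 efflux of the dye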
Cdr1 pump inh – inhibitors of Candida albicans Cdr1 efflux pump, confirmation, S. cerevisiae AD/CaCDR1, flow cytometry, cherry pick 1, singleplex; shares compounds with Efflux pump mplx; Nile Red efflux; inhibition, % at 10 µM; hit rate 1% among 1,700; AID 588522, 2011;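 active means inhibition above the screen-wide mean plus twice its standard deviation, cut at about 32% in these data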
* marks the source's active call; other numbers are inactive results; ? = inconclusive; . = no result shown. This is a sample that favours compounds with a hit; in the whole collection about 2.2% have one here.

SMILES	Efflux pump mplx	T cruzi repl	PolyA inh	HDAC3 inh	AI-2 QS mod	Yeast cmpd fluor	Mdr1 pump inh	CaCdr2 efflux inh	Cdr1 pump inh
CCC(=O)Nc1ccc(S(=O)(=O)Nc2cc(C)on2)cc1	0	-12	15	1	25	.	.	.	.
Cc1ccc2nc(/C(C#N)=C/c3ccc(O)c(O)c3)[nH]c2c1	3.4*	-22	-12	2	-2	118	0	141	1
CC(=O)NCCOc1nc(N(C)C)nc(N2CCOCC2)n1	0.5*	-10	-8	7	13	95	0	112	0
O=C(COC(=O)/C=C/c1ccc(F)cc1)Nc1nnc(-c2ccccc2)o1	1	.	.	4	.	.	.	.	.
O=S(=O)(c1cccc2cccnc12)N1CCN(c2ccccc2)CC1	17*	4	12	-3	14	110	0	102	0
O=C(c1cc2ccccc2o1)N(Cc1nnc(-c2ccccc2Cl)o1)C1CC1	0	19	-3	-4	7	.	.	.	.
Cc1cc(C)nc(N/C(=N\S(=O)(=O)Cc2ccccc2)Nc2ccccc2Br)n1	13*	21	10	-3	23	108	0	106	0
COc1ccc(NN=Nc2nc3c([nH]2)c(=O)n(C)c(=O)n3C)cc1	0	-8	-1	.	30	.	.	.	.
CN1CCN(C(=O)c2c(O)c3cccc4c3n(c2=O)CC4)CC1	0	4	7	3	6	.	.	.	.
CCC(Sc1nc2ccsc2c(=O)n1Cc1ccc(C(=O)O)cc1)C(=O)Nc1ccc(C)c(Cl)c1 (configuration not stated)	0.8*	1	-19	0	26	124	0	105	0
COc1cccc(OC)c1CN1CCCC(C(=O)c2ccccc2SC)C1 (configuration not stated)	0	52	-8	5	-9	.	.	.	.
O=S(=O)(c1ccc(NC(=S)Nc2ccccc2)cc1)N1CCOCC1	0	-31	-3	-1	20	.	.	.	.
O=C(c1cccc(F)c1)N1CCN(S(=O)(=O)Cc2ccccc2)CC1	0	-2	-13	0	1	.	.	.	.
CCN(CC)S(=O)(=O)c1ccc(C)c(C)c1	0	7	-10	9	11	.	.	.	.
CCCOc1ccc(-c2c(C(=O)N/N=C/c3ccccc3)nnn2-c2nonc2N)cc1	0	11	-3	5	-13	113	0	101	0
CCC1=C(OC(=O)N(CC)CC)N2C(=O)OC(=NCC3CC3)[C@]2(Cc2ccccc2)[C@H]2C1=CC[C@H]1C(=O)N(C)C(=O)[C@H]12	0	7	28	9	3	.	.	.	.
COc1ccc2cc(C(=O)N/N=C/c3sc4ccccc4c3O)ccc2c1	0	15	2	5	21	.	.	.	.
CCCN(Cc1cc2ccc(C)cc2[nH]c1=O)S(=O)(=O)c1ccccc1	0	9	-10	3	9	.	.	.	.
Cc1ccc2nc(-c3ccccc3)cc(C(=O)N3CCN(S(=O)(=O)c4c(C)noc4C)CC3)c2c1	1.1*	.	.	-7	.	104	0	103	0
CC(C)(C)NC(=O)C(c1ccc(F)cc1)N(C(=O)CCC(=O)Nc1ccccn1)C1CCCC1 (configuration not stated)	2.4*	7	-2	-2	14	103	0	131	0
CCc1ccccc1OCCCCN1CCCC1	0	27	3	?	-4	.	.	.	.
COc1cccc(NC(=S)N/N=C2/CCCCc3ccccc32)c1	.	50	-1	.	65	.	.	.	.
Cc1cc(C(=O)CSc2nn3c(=O)c(C(C)(C)C)nnc3s2)c(C)n1C	0	9	0	3	19	.	.	.	.
CN(C)CCNC(=O)c1nn(C)c2c1CCc1ccccc1-2	0	10	12	-1	9	.	.	.	.
COc1cc(/C=C2\SC(=S)N(NC(=O)c3ccc(O)c(OC)c3)C2=O)ccc1O	0	-5	-13	7	3	.	.	.	.
SMILES	Efflux pump mplx	T cruzi repl	PolyA inh	HDAC3 inh	AI-2 QS mod	Yeast cmpd fluor	Mdr1 pump inh	CaCdr2 efflux inh	Cdr1 pump inh
Cc1ccc(/C=N/NC(=O)Nc2ccccc2)o1	0	-7	3	2	5	.	.	.	.
COc1ccc(C(=O)NCc2ccc(Cl)c(Cl)c2)cc1OC	11*	1	18	-4	11	87	0	89	0
COc1cccc(C(C(=O)NC(C)(C)C)N(C(=O)CCC(=O)Nc2cc(C)on2)C2CC2)c1OC (configuration not stated)	0	3	-10	2	16	97	0	100	0
CC(=O)c1ccc(OCCCC(=O)OCC(=O)Nc2ccc3[nH]c(=O)[nH]c3c2)cc1	0	-12	-6	10	.	.	.	.	.
O=C(CSc1nnc(-c2ccncc2)n1CC1CCCO1)Nc1ccccc1Cl (configuration not stated)	0.5*	-13	0	-2	28	99	0	107	0
CNC(=S)N1CCc2cc(OC)c(OC)cc2C1	0	-27	6	0	-6	108	0	106	0
O=C(Oc1c(-c2ccccc2)c(=O)n2c3c(cccc13)CC2)c1cccc([N+](=O)[O-])c1	0.6*	0	67*	-3	-1	102	0	101	0
Cc1cc(/C=c2\sc3nc4ccccc4n3c2=O)c(C)n1-c1ccc(C(=O)O)cc1	.	-2	-7	.	-9	.	.	.	.
COc1ccccc1N(C)S(=O)(=O)c1ccc(C)c(C(=O)NCc2ccccn2)c1	0	.	.	-4	.	.	.	.	.
O=C(Nc1nc(-c2ccc(Cl)cc2Cl)cs1)c1ccc(OCC2CCCO2)cc1 (configuration not stated)	0	32	22	2	16	.	.	.	.
O=C(Nc1ccncc1)Nc1cccc(C(F)(F)F)c1	0	41	22	12	15	.	.	.	.
O=C(c1ccccn1)N1CCN(S(=O)(=O)c2ccccc2)CC1	0	10	-11	5	16	.	.	.	.

High-throughput results deposited in PubChem BioAssay by several laboratories.
